test: Toxicity liver stage against HepG2, at 10uM; assay type: cell-based; design: test concentration 10 uM, cell line HepG2-A16-CD81EGFP; conditions: human, HepG2-A16-CD81EGFP cells; read-out: INHIBITION
Outline: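 Uninfected HepG2-A16-CD81EGFP cells, 3 × 10^3 per well, 1536-well, plated on prespotted compound at 10 μM final, parasite-free screening media added to match infected plates; puromycin 10 μM positive, DMSO 0.5% negative; run in parallel with 48 h PbLuc assay at 37 °C, 5% CO2; viability by CellTiter-Glo luminescence, normalized to controls.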

SMILES | cytotoxicity at 10 µM [%]
Cn1nc(C(=O)N2CC(Oc3nc4c(Cl)cccc4s3)C2)ccc1=O | 1.48
COc1cc(C2SCC(=O)Nc3ccsc32)cc(OC)c1OC (stereo not given) | -1.88
c1ccc(C2Cn3ccnc3CN2Cc2ncc[nH]2)cc1 (stereo not given) | -2.8
CCOc1ccc(CN2CCOCC2c2[nH]ncc2C)cc1CO (stereo not given) | -2.92
Cn1ccc2cc(CC3COCCN(C(=O)c4cccnc4)C3)ccc21 (stereo not given) | 7.24
CC(=O)N1CCC1c1cc(N2CCSCC2)nc(C)n1 (stereo not given) | 6.53
CCc1nc(N2CCOCC2)ncc1C(=O)NC(c1cccs1)C(C)C (stereo not given) | 12.3
Cc1c(C(=O)N[C@@H]2CC[C@@H](N3CCCC3)[C@@H]2O)[nH]c2ccc(F)cc12 | -1.85
COc1ccc2[nH]cc(C(=O)N3C[C@@H](O)[C@H](N4CCOCC4)C3)c2c1 | -9.06
CNCC(=O)N1CCC(c2cccc(Oc3ccccc3)n2)CC1 | -11.7
COCC(C)(C)NC(=O)CC(c1ccccc1)C(F)(F)F (stereo not given) | -50.1
CCCc1nn(Cc2csc(C(C)C)n2)c(=O)o1 | -47.7
CNC(=O)Cn1ccc2ccc(NC(=O)C(C)CSC)cc21 (stereo not given) | -1.1
CC(C)c1nc(CC(=O)Nc2cnccc2O)cs1 | 9.89
Cc1cccc(C(=O)NCCNS(=O)(=O)c2cccs2)c1C | -0.642
CCCC(C)C(=O)Nc1ccc(OC)nc1N1CCN(C(C)=O)CC1 (stereo not given) | -5.46
O=C(CNC(=O)Nc1cccc(Cl)c1SC(F)F)NC1CC1 | 0.797
COc1ccccc1C1(CNCc2ccc(C#N)cc2)CCOCC1 | 7.62
O=C1CCCN1c1cccc(CNCc2nc(C3CC3)no2)c1 | -7.11
CC(C)(C)c1nnc(CN2CCC(c3cc4ccccc4[nH]3)CC2)o1 | 24.3
Cc1nnc(SCC(=O)N2CCc3[nH]nc(C4CCC4)c3C2)o1 | -7.09
CCC(CC)C(=O)N1CCC2(CC1)c1ccccc1[C@@H](OC)[C@@H]2O | 6.75
CCOc1ccc(C(=O)CCC(=O)N(C)Cc2snnc2C)cc1C | -2.29

SMILES | cytotoxicity at 10 µM [%]
CC(C)=CCN1Cc2nnc(C3CCOCC3)n2C(Cc2c[nH]cn2)C1 (stereo not given) | -9.36
CCC[C@H]1CN(C(=O)c2cc(-c3cccs3)n(C)n2)C[C@@H]1N | -1.02
CCn1nc(CC(C)C)cc1C(=O)N1C[C@H](O)[C@@H](N2CCCCC2)C1 | 20.7
c1cn(Cc2nnc(C3CCN(C4CCOCC4)CC3)n2C2CC2)cn1 | 0.442
Cc1cc(C(=O)N2CCCC(c3cc(C(F)(F)F)[nH]n3)C2)[nH]n1 (stereo not given) | -6.79
CC(C)n1ncc2cc(NC(=O)N3CCC(CO)CC3)cnc21 | -14.5
NC(=O)CN1CCCN(C(=O)CCOc2ccccc2Cl)CC1 | -6.73
CCCc1noc(CCC(=O)N2CCCC2c2cccs2)n1 (stereo not given) | -14.4
COc1ccc(C)cc1CN(C)CC(=O)NC1(C)CCS(=O)(=O)C1 (stereo not given) | 1.28
COc1ccc(-c2noc(CN3CCCC3Cn3cccn3)n2)cc1 (stereo not given) | 2.88
COCc1nc(C(=O)N2CCCC2c2ccncc2)cs1 (stereo not given) | -11.4
O=C(NCC1CCOC1)N1CCN(Cc2ccc3c(c2)CCO3)CC1 (stereo not given) | -4.2
O=C(C1COCCO1)N1CCN(Cc2ccc3c(c2)CCO3)CC1 (stereo not given) | -5.99
CC(=O)N(C)c1nc(CN2CCOC(Cn3cc(C)cn3)C2)cs1 (stereo not given) | -7
COCc1nc(C(=O)N2CCCCC2Cn2cc(C)cn2)cs1 (stereo not given) | 3.18
FC(F)CNc1cnc(C2CCNCC2)cn1 | 0.83
O=C1NCC[C@]12CN(CC1CCOCC1)C[C@H]2c1ccccc1 | 6.59
CCc1nc(-c2ccnc(N3CCNCC3)n2)no1 | 11.9
CNC(=O)C1Cn2ccnc2C2(CCN(Cc3cccc(C)n3)CC2)O1 (stereo not given) | 7.67
CO[C@@H]1CCN(Cc2ccoc2)[C@H]1Cc1ccccc1 | 7.46
COCCN1Cc2nccn2CC(COCc2csc(C)n2)C1 (stereo not given) | 6.22
COc1ccccc1CC(=O)N1C[C@@H]2CC[C@H]1CN(Cc1cscn1)C2 | -1.87

Reference: ChEMBL document CHEMBL4513216, “Probing the Open Global Health Chemical Diversity Library for Multistage-Active Starting Points for Next-Generation Antimalarials” (ACS Infect Dis, 2020)
